According to PubChem BioAssay:
Activity calls are given as the source filed them.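 How the source made its calls, unless noted: active means fluorescence slope after compound addition differing from the mean of all tested samples at 99.7% confidence, mostly higher but some lower; inactive means the rest.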

Columns and labels:
[1] = inhibitors of TNFa-induced NFkB p65 translocation, primary screen, imaging, HUVEC, MLSMR starter and 10KST1 sets (AID 438;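 active means inhibition above 20% together with a positive visual image hit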;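 further: compound added about 3h40 before a 20 min TNFalpha stimulation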;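 on inhibition: signal is the nuclear over cytoplasmic p65 intensity ratio per well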); details: HUVEC TNFa-induced p65 nuclear translocation; cell count: measured here: nuclei count (cytotoxicity indicator), at 2.08 µM; inhibition: at 2 µM, stronger effect = higher value, 0% TNFa-plus-vehicle, 100% no-TNFa wells
[2] = inhibitors of mutant huntingtin aggregation, primary screen, imaging, exon1htt(103Q)mCFP cells, high-content imaging (AID 483;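 active means visual image review flags a hit and inhibition of aggregation exceeds 20%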;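 further: compound exposure lasted 3 days before fixation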;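 on nuclei count: percent of the per-plate median nuclei count of sample wells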); details: exon1htt(103Q)mCFP cell line, aggregate imaging, at 2 µM; inhibition of aggregation: stronger effect = higher value; nuclei count: measured here: cell count, toxicity
[3] = inhibitors of E-selectin induction by TNFa, primary screen, imaging, HUVEC, immunofluorescence, MLSMR starter and 10KST1 sets (AID 487;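 active means visually confirmed hit in the image check and inhibition above 20%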;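 on inhibition: signal is fraction of cell area covered by stained E-selectin grains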;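 on nuclei count: 100% = median nuclei count of all wells on the same plate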); details: HUVEC TNFalpha-induced E-selectin immunofluorescence imaging, at 2 µM; inhibition: stronger effect = higher value; nuclei count: measured here: cell number, toxicity
[4] = biological target: Voltage-gated potassium channel subunit beta-2 (Rattus norvegicus) (UniProt P62483); assay: KvBeta enzyme negative modulators, primary screen, biochemical, NADPH fluorescence (AID 622;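 active means fluorescence slope higher than the sample average by over 3 SD, cut at about -0.22 in these data, passing the limit was not always enough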;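 further: slope of raw intensity against log time taken from 70 to 1610 s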); details: recombinant KvBeta, 4-cyanobenzaldehyde reduction, at 10 µM, stronger effect = higher value
[5] = biological target: Voltage-gated potassium channel subunit beta-2 (Rattus norvegicus) (UniProt P62483); assay: KvBeta positive modulators, primary screen, biochemical, NADPH fluorescence (AID 623;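 active means NADPH fluorescence slope more negative than the mean of all samples by about 3 SD, 99.7% confidence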;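 further: fluorescence intensity change per second fitted from 20 to 320 s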); details: Recombinant KvBeta, NADPH fluorescence decrease slope, 10 min; at 10 µM; stronger effect = lower value
[6] = biological target: Muscarinic acetylcholine receptor M4 (Homo sapiens) (UniProt P08173); assay: compounds altering M4/GIRK thallium flux, either direction, primary screen, M4 allosteric agonist project, cell-based, HEK293 M4/GIRK, BTC-AM (AID 625); details: at 10 µM, actives lie on both sides;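 further: thallium influx through GIRK channels coupled to M4 in HEK293 cells with BTC-AM dye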
Summary of the method: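 System: HEK293 cells with M4 receptor and GIRK channels | Incubation: Cells overnight at 37 °C, BTC-AM loading 1 h, reads 2 min total | Technique: Kinetic BTC-AM fluorescence sampled at 1 Hz, 10 s pre-addition baseline | Measure: Post-addition slope, 15–24 s, of baseline-normalized fluorescence | Control set: Carbachol positive, DMSO negative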

[7] = inhibitors of Sendai virus-induced IRF3 signaling, primary screen, TLR/RLR signaling modifier project, cell-based, Sendai virus stimulus, luciferase, 10K MLSCN set (AID 602276;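 active means inhibition at or above 50% at 10 µM; inactive means inhibition below 50%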;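 further: firefly luciferase from ISG56 promoter only with Renilla not read in this screen; 0% = Sendai virus plus DMSO and 100% = medium plus DMSO without virus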); details: HEK293 RL24 IRF3 luciferase reporter, at 10 µM, stronger effect = higher value
[8] = inhibitors of poly I:C-induced TLR3 signaling, primary screen, cell-based, poly I:C stimulus, luciferase, 10K MLSCN set (AID 602277;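 active means inhibition of the reporter signal at or above 50%; inactive means inhibition below 50%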); details: HEK293-TLR3 RL24 IRF3 luciferase reporter, at 10 µM, stronger effect = higher value

Muscarinic acetylcholine receptor M4 (Homo sapiens), sequence (P08173 whole entry, looked up): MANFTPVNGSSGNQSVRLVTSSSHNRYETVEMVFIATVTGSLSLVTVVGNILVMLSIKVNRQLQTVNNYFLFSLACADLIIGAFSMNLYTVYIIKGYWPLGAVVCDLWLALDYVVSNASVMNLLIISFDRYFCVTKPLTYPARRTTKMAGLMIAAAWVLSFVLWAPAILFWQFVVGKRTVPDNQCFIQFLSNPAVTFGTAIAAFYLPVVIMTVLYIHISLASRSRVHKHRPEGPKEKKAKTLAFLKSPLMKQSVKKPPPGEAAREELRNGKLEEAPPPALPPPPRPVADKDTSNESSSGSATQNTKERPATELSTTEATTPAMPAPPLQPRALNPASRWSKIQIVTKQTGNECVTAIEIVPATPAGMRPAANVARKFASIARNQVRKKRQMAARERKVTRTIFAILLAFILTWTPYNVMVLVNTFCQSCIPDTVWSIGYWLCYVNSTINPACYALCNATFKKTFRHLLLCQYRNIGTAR
Voltage-gated potassium channel subunit beta-2 (Rattus norvegicus), sequence (P62483 whole entry, looked up): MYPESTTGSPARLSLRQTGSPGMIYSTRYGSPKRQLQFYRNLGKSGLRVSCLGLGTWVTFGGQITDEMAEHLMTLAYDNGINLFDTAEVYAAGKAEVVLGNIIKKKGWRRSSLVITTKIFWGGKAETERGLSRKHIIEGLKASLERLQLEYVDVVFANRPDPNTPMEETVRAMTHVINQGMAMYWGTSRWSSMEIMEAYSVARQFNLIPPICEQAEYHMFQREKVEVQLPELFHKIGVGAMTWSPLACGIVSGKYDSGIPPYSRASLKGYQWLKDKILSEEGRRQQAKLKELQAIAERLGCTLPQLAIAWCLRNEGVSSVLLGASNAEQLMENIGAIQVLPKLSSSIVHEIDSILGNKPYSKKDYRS

Row | Compound | cell count [1] | inhibition [1] | inhibition of aggregation [2] | nuclei count [2] [%] | inhibition [3] | nuclei count [3] [%] | fluorescence slope [4] | NADPH fluorescence slope [5] | fluorescence slope [6] | inhibition [7] | inhibition [8]
1 | CCOC(=O)N1CCC(NC(=O)c2ccc3nc(N4CCOCC4)sc3c2)CC1 | 585 | 2.2% (inactive) | 0% (inactive) | 112 | 36% (inactive) | 90.8 | -0.591 (inactive) | 1.8e-05 (inactive) | 0.00698 (inactive) | 12.9% (inactive) | 12.3% (inactive)
2 | COc1ccc(C(F)(F)F)cc1NC(=O)c1nc2nc(C)cc(C(F)F)n2n1 | 800 | 16.4% (inactive) | 14.9% (inactive) | 94.5 | -22.3% (inactive) | 103 | -0.498 (inactive) | -2e-05 (inactive) | 0.00547 (inactive) | 5.86% (inactive) | 10.9% (inactive)
3 | O=C(CCCn1c(=S)[nH]c2ccccc2c1=O)N1CCCCC1 | 452 | -6.2% (inactive) | 6.5% (inactive) | 123 | 1.4% (inactive) | 106 | -0.451 (inactive) | 2.5e-05 (inactive) | 0.00588 (inactive) | -0.408% (inactive) | 6.14% (inactive)
4 | C/C(CC(O)(/C=N/O)c1ccccc1)=N\O (stereo not drawn) | 343 | 2.4% (inactive) | 4% (inactive) | 97 | -60.1% (inactive) | 120 | -0.569 (inactive) | -5.8e-05 (inactive) | 0.00371 (inactive) | 14.3% (inactive) | 15.7% (inactive)
5 | c1ccc(Cn2nnnc2C(c2ccccn2)N2CCOCC2)cc1 (stereo not drawn) | 485 | 2.1% (inactive) | -13% (inactive) | 81.4 | -85.1% (inactive) | 116 | -0.577 (inactive) | -4.9e-05 (inactive) | 0.00747 (inactive) | -6.48% (inactive) | 2.75% (inactive)
6 | CCSc1nnc(NC(=O)c2ccc(C)o2)s1 | 603 | -10.7% (inactive) | 21.1% (inactive) | 96.3 | 11.4% (inactive) | 96.3 | -0.531 (inactive) | -4e-05 (inactive) | 0.00557 (inactive) | -41.5% (inactive) | -89% (inactive)
7 | CCN(CC)C(=O)CSc1nc2ccc(NC(=O)CSc3nccn3C)cc2s1 | 729 | -2.4% (inactive) | -36.9% (inactive) | 116 | 19.3% (inactive) | 94.3 | -0.577 (inactive) | -1.3e-05 (inactive) | 0.00661 (inactive) | -9.79% (inactive) | -19.1% (inactive)
8 | Cc1cccc2cc(CN(Cc3nnnn3C3CCCC3)C3CCCCC3)c(=O)[nH]c12 | 349 | 5.8% (inactive) | -3.3% (inactive) | 99.1 | -44% (inactive) | 106 | -0.466 (inactive) | 4.8e-05 (inactive) | 0.00597 (inactive) | 7.22% (inactive) | 21.3% (inactive)
